Test results published in PubChem BioAssay AID624084 (The Scripps Research Institute Molecular Screening Center, 2012).

Target: metallo-beta-lactamase IMP-1 (Pseudomonas aeruginosa)
Test: IMP-1 metallo-beta-lactamase inhibitors, Ki determination, late-stage follow-up, nonselective VIM-2 MBL inhibitor project, biochemical, absorbance, Ki and Km (AID 624084)
Conditions: recombinant IMP-1, nitrocefin hydrolysis absorbance 495 nm, kinetic
Procedure, shortened: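 Assay system: IMP-1 enzyme | Amount: IMP-1 enzyme at 0.1 nM final | Incubation: 6 min continuous absorbance reading at room temperature | Technique: Kinetic absorbance, 495 nm | Read-out: Ki from mixed-inhibition model fit | Repeats: Two replicate measurements | Doses: Multiple inhibitor concentrations crossed with varied substrate levels | Medium: pH 7.1 HEPES, ZnSO4, Brij 35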

Q: Which Ki does the source give for `CN1CCN(NC(=O)CN2C(=O)/C(=C/c3c(Cl)ccc(Cl)c3Cl)SC2=S)CC1` here?
A: 930 nM
